# Source: ChEMBL document CHEMBL4196149, “Antiproliferative Alkaloids from Alangium longiflorum, an Endangered Tropical Plant Species” (J Nat Prod, 2018)
# Calls of active or inactive are those of the source. The rule behind the calls is not given here.
# How the values were obtained:
# Homo sapiens [1] = species on record: Homo sapiens; test: Antiproliferative activity against human KBVIN cells at 40 uM after 72 hrs by SRB assay; format: functional, cell-based
# MDA-MB-231 [2] = test: Antiproliferative activity against human MDA-MB-231 cells at 40 uM after 72 hrs by SRB assay; format: functional, cell-based
# KB [3] = test: Antiproliferative activity against human KB cells at 40 uM after 72 hrs by SRB assay; format: functional, cell-based
# A549 [4] = test: Antiproliferative activity against human A549 cells at 40 uM after 72 hrs by SRB assay; format: functional, cell-based
# MCF7 [5] = test: Antiproliferative activity against human MCF7 cells at 40 uM after 72 hrs by SRB assay; format: functional, cell-based
# [6] = Antiproliferative activity against human KBVIN cells after 48 hrs by SRB assay; format: functional, cell-based
# In short: (§1)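 SRB assay. Cell suspensions were seeded at 4000–12 000 cells/well in RPMI-1640 with 2 mM L-glutamine, 25 mM HEPES, 10% FBS, streptomycin and penicillin. Cells were exposed to compounds for 72 h. For the time course, cells were plated 24 h before treatment and then exposed for 24, 48 or 72 h. Cells were fixed in 10% TCA and stained with 0.04% SRB. Bound dye was dissolved in 10 mM Tris and read at 515 nm.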
# [7] = Antiproliferative activity against human KBVIN cells after 72 hrs by SRB assay; format: functional, cell-based; in short: as §1
# [8] = Antiproliferative activity against human KBVIN cells after 24 hrs by SRB assay; format: functional, cell-based; in short: as §1
# MDA-MB-231 [9] = test: Antiproliferative activity against human MDA-MB-231 cells after 48 hrs by SRB assay; format: functional, cell-based; details: MDA-MB-231, 48 h
# KB [10] = test: Antiproliferative activity against human KB cells after 48 hrs by SRB assay; format: functional, cell-based
# KB [11] = test: Antiproliferative activity against human KB cells after 24 hrs by SRB assay; format: functional, cell-based
# A549 [12] = test: Antiproliferative activity against human A549 cells after 72 hrs by SRB assay; format: functional, cell-based; details: A549, 72 h
# In short: (§2)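 Time-course: cells seeded at 4000–12 000 per well 24 h before compound exposure for 24, 48 or 72 h, as named in the line. Cells then fixed in 10% trichloroacetic acid, stained with 0.04% SRB, and dye solubilized in 10 mM Tris base read at 515 nm. […] Medium RPMI-1640 with 10% FBS.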
# MDA-MB-231 [13] = test: Antiproliferative activity against human MDA-MB-231 cells after 24 hrs by SRB assay; format: functional, cell-based; details: MDA-MB-231, 24 h
# MCF7 [14] = test: Antiproliferative activity against human MCF7 cells after 72 hrs by SRB assay; format: functional, cell-based; details: MCF7, 72 h
# MCF7 [15] = test: Antiproliferative activity against human MCF7 cells after 24 hrs by SRB assay; format: functional, cell-based; details: MCF7, 24 h
# KB [16] = test: Antiproliferative activity against human KB cells after 72 hrs by SRB assay; format: functional, cell-based
# A549 [17] = test: Antiproliferative activity against human A549 cells after 24 hrs by SRB assay; format: functional, cell-based; details: A549, 24 h; in short: as §2
# A549 [18] = test: Antiproliferative activity against human A549 cells after 48 hrs by SRB assay; format: functional, cell-based; details: A549, 48 h; in short: as §2
# MDA-MB-231 [19] = test: Antiproliferative activity against human MDA-MB-231 cells after 72 hrs by SRB assay; format: functional, cell-based; details: MDA-MB-231, 72 h
# MCF7 [20] = test: Antiproliferative activity against human MCF7 cells after 48 hrs by SRB assay; format: functional, cell-based; details: MCF7, 48 h
# Ovarian carcinoma cell = test: Antiproliferative activity against human ovarian cancer cells at 10 to 100 nM after 48 hrs by SRB assay; format: functional, cell-based
# Leukemia cell = test: Antiproliferative activity against human leukemia cells at 10 to 100 nM after 48 hrs by SRB assay; format: functional, cell-based
# Melanoma cell = test: Antiproliferative activity against human melanoma cells at 10 to 100 nM after 48 hrs by SRB assay; format: functional, cell-based
# Breast carcinoma cell = test: Antiproliferative activity against human breast cancer cells at 10 to 100 nM after 48 hrs by SRB assay; format: functional, cell-based
# Prostatic carcinoma cell = test: Antiproliferative activity against human prostate cancer cells at 10 to 100 nM after 48 hrs by SRB assay; format: functional
# CNS carcinoma cell = test: Antiproliferative activity against human CNS cancer cells at 10 to 100 nM after 48 hrs by SRB assay; format: functional, cell-based
# Homo sapiens [21] = species on record: Homo sapiens; test: Antiproliferative activity against human non-small cell lung cancer cells at 10 to 100 nM after 48 hrs by SRB assay; format: functional
# Homo sapiens [22] = species on record: Homo sapiens; test: Antiproliferative activity against human renal cancer cells at 10 to 100 nM after 48 hrs by SRB assay; format: functional, cell-based
# NCI/ADR-RES = test: Antiproliferative activity against human NCI-ADR-RES cells after 48 hrs by SRB assay
# MDA-MB-231 [23] = test: Cell cycle arrest in human MDA-MB-231 cells assessed as accumulation at sub-G1 phase at 10 times IC50 after 48 hrs by propidium iodide staining based flow cytometry; format: functional
# In short: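 DMSO served as vehicle control and combretastatin A-4 at 0.1 μM as the G2/M-arrest control. Harvested cells were fixed and stained with propidium iodide plus RNase. DNA content was analysed by flow cytometry, and sub-G1 cells were counted. Each experiment was done at least twice.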
# Homo sapiens [24] = species on record: Homo sapiens; test: Antiproliferative activity against human […] cells at 10 to 100 nM after 48 hrs by SRB assay; format: functional, cell-based
SMILES,Activity (Homo sapiens [1]),Activity (MDA-MB-231 [2]),Activity (KB [3]),Activity (A549 [4]),Activity (MCF7 [5]),IC50 [6] [nM],IC50 [7] [nM],IC50 [8] [nM],IC50 (MDA-MB-231 [9]) [nM],IC50 (KB [10]) [nM],IC50 (KB [11]) [nM],IC50 (A549 [12]) [nM],IC50 (MDA-MB-231 [13]) [nM],IC50 (MCF7 [14]) [nM],IC50 (MCF7 [15]) [nM],IC50 (KB [16]) [nM],IC50 (A549 [17]) [nM],IC50 (A549 [18]) [nM],IC50 (MDA-MB-231 [19]) [nM],IC50 (MCF7 [20]) [nM],further results
C=C[C@H]1[C@H](O[C@@H]2O[C@H](CO)[C@@H](O)[C@H](O)[C@H]2OC(=O)/C=C/c2cc(OC)c(O)c(OC)c2)OC=C2C(=O)N3CCc4cc(O)c(O)cc4[C@H]3C[C@H]21,inactive,inactive,inactive,inactive,inactive,,,,,,,,,,,,,,,,
C=C[C@H]1[C@H](O[C@@H]2O[C@H](CO)[C@@H](O)[C@H](O)[C@H]2OC(=O)/C=C/c2cc(OC)c(O)c(OC)c2)OC=C2C(=O)N3CCc4cc(O)c(OC)cc4[C@H]3C[C@H]21,inactive,inactive,inactive,inactive,inactive,,,,,,,,,,,,,,,,
CC(=O)O[C@H]1C(=O)[C@@]2(C)[C@H]([C@H](OC(=O)c3ccccc3)[C@]3(O)C[C@H](OC(=O)[C@H](O)[C@@H](NC(=O)c4ccccc4)c4ccccc4)C(C)=C1C3(C)C)[C@]1(OC(C)=O)CO[C@@H]1C[C@@H]2O [PACLITAXEL],,,,,,2880,2380,> 3000,,,,,,,,,,,,,
CC[C@H]1CN2CCc3cc(O)c(OC)cc3[C@@H]2C[C@@H]1C[C@H]1NCCc2c1[nH]c1ccc(O)cc21,,,,,,> 10000,> 10000,> 10000,230,470,290,620,190,380,250,620,360,300,220,270,
COc1cccc2c1C(=O)c1c(O)c3c(c(O)c1C2=O)C[C@@](O)(C(=O)CO)C[C@@H]3O[C@H]1C[C@H](N)[C@H](O)[C@H](C)O1 [DOXORUBICIN],,,,,,> 1000,> 1000,> 1000,,340,820,,,,,220,,,,,
CC[C@H]1CN2CCc3c(cc(OC)c(OC)c3O)[C@@H]2C[C@@H]1C[C@H]1NCCc2c1[nH]c1ccc(O)cc21,,,,,,11100,> 10000,8900,80,150,90,280,60,210,120,210,210,230,80,160,Activity (Ovarian carcinoma cell): Active; Activity (Leukemia cell): Active; Activity (Melanoma cell): Active; Activity (Breast carcinoma cell): Active; Activity (Prostatic carcinoma cell): Active; Activity (CNS carcinoma cell): Active; Activity (Homo sapiens [21]): Active; Activity (Homo sapiens [22]): Active; Activity (NCI/ADR-RES): Active; Activity (MDA-MB-231 [23]): Active; Activity (Homo sapiens [24]): Active
